Tested on: Fibroblast
Experiment: Multiplex assay against human fibroblast
Format: toxicity, cell-based
Outline: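 Hoechst33342, BioTracker Green Microtubule Cytoskeleton Dye, MitoTracker Red and Annexin V Alexa Fluor 680 were added to live cells at seeding, and imaging on a CQ1 microscope at 37°C and 5% CO2 followed compound addition. Gating by CellPathfinder machine learning separated cells into Hoechst high-intensity objects or normal cells, then normal cells into healthy, pyknosed or fragmented nuclei, then pyknosed cells into mitotic or apoptotic. Per cents of healthy-nucleus cells are reported for the tubulin, mitochondrial-mass and membrane-permeability phenotypes.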

[1] = 12 h, 1 µM, compound concentration 1 uM, replicate 1
[2] = 12 h, 1 µM, compound concentration 1 uM, replicate 2
[3] = 12 h, 10 µM, compound concentration 10 uM, replicate 1
[4] = 12 h, 10 µM, compound concentration 10 uM, replicate 2
[5] = 24 h, 1 µM, compound concentration 1 uM, replicate 1
[6] = 24 h, 1 µM, compound concentration 1 uM, replicate 2
[7] = 24 h, 10 µM, compound concentration 10 uM, replicate 1
[8] = 24 h, 10 µM, compound concentration 10 uM, replicate 2
[9] = 48 h, 1 µM, compound concentration 1 uM, replicate 1
[10] = 48 h, 1 µM, compound concentration 1 uM, replicate 2
[11] = 48 h, 10 µM, compound concentration 10 uM, replicate 1
[12] = 48 h, 10 µM, compound concentration 10 uM, replicate 2

SMILES: Cl.Cl.Nc1ncnc2c1c(-c1cccc(OCc3ccccc3)c1)cn2[C@H]1C[C@@H](CN2CCC2)C1
- Population Apoptotic (%) [1]: 70%
- Population Fragmented Nuclei (%) [1]: 31%
- Population Healthy Nuclei (%) [1]: 48%
- Population Hoechst High Intensity Objects (%) [1]: 22%
- Population Membrane Permeable-Phenotype (%) [1]: 21%
- Population Mitochondria Different-Phenotype (%) [1]: 9%
- Population Mitotic Cells (%) [1]: 29%
- Population Normal (%) [1]: 77%
- Population Pyknosed Nuclei (%) [1]: 20%
- Population Tubulin-Different-Phenotype (%) [1]: 53%
- Total Cell Count [1]: 109
- Population Apoptotic (%) [2]: 29%
- Population Fragmented Nuclei (%) [2]: 11%
- Population Healthy Nuclei (%) [2]: 67%
- Population Hoechst High Intensity Objects (%) [2]: 6%
- Population Membrane Permeable-Phenotype (%) [2]: 3%
- Population Mitochondria Different-Phenotype (%) [2]: 71%
- Population Mitotic Cells (%) [2]: 70%
- Population Normal (%) [2]: 93%
- Population Tubulin-Different-Phenotype (%) [2]: 52%
- Total Cell Count [2]: 55
- Population Apoptotic (%) [3]: 60%
- Population Fragmented Nuclei (%) [3]: 24%
- Population Healthy Nuclei (%) [3]: 39%
- Population Hoechst High Intensity Objects (%) [3]: 38%
- Population Membrane Permeable-Phenotype (%) [3]: 9%
- Population Mitochondria Different-Phenotype (%) [3]: 50%
- Population Mitotic Cells (%) [3]: 40%
- Population Normal (%) [3]: 61%
- Population Pyknosed Nuclei (%) [3]: 36%
- Population Tubulin-Different-Phenotype (%) [3]: 77%
- Total Cell Count [3]: 222
- Population Apoptotic (%) [4]: 85%
- Population Fragmented Nuclei (%) [4]: 22%
- Population Healthy Nuclei (%) [4]: 47%
- Population Hoechst High Intensity Objects (%) [4]: 8%
- Population Membrane Permeable-Phenotype (%) [4]: 77%
- Population Mitochondria Different-Phenotype (%) [4]: 97%
- Population Mitotic Cells (%) [4]: 14%
- Population Normal (%) [4]: 91%
- Population Pyknosed Nuclei (%) [4]: 29%
- Population Tubulin-Different-Phenotype (%) [4]: 97%
- Total Cell Count [4]: 90
- Population Apoptotic (%) [5]: 53%
- Population Fragmented Nuclei (%) [5]: 29%
- Population Healthy Nuclei (%) [5]: 57%
- Population Hoechst High Intensity Objects (%) [5]: 26%
- Population Membrane Permeable-Phenotype (%) [5]: 18%
- Population Mitochondria Different-Phenotype (%) [5]: 3%
- Population Mitotic Cells (%) [5]: 46%
- Population Normal (%) [5]: 73%
- Population Pyknosed Nuclei (%) [5]: 12%
- Population Tubulin-Different-Phenotype (%) [5]: 53%
- Total Cell Count [5]: 141
- Population Apoptotic (%) [6]: 28%
- Population Fragmented Nuclei (%) [6]: 13%
- Population Healthy Nuclei (%) [6]: 64%
- Population Hoechst High Intensity Objects (%) [6]: 6%
- Population Membrane Permeable-Phenotype (%) [6]: 4%
- Population Mitochondria Different-Phenotype (%) [6]: 68%
- Population Mitotic Cells (%) [6]: 71%
- Population Normal (%) [6]: 93%
- Population Pyknosed Nuclei (%) [6]: 21%
- Population Tubulin-Different-Phenotype (%) [6]: 39%
- Total Cell Count [6]: 50
- Population Apoptotic (%) [7]: 84%
- Population Fragmented Nuclei (%) [7]: 18%
- Population Healthy Nuclei (%) [7]: 40%
- Population Hoechst High Intensity Objects (%) [7]: 48%
- Population Membrane Permeable-Phenotype (%) [7]: 5%
- Population Mitochondria Different-Phenotype (%) [7]: 59%
- Population Mitotic Cells (%) [7]: 15%
- Population Normal (%) [7]: 51%
- Population Pyknosed Nuclei (%) [7]: 41%
- Population Tubulin-Different-Phenotype (%) [7]: 67%
- Total Cell Count [7]: 178
- Population Apoptotic (%) [8]: 92%
- Population Fragmented Nuclei (%) [8]: 21%
- Population Healthy Nuclei (%) [8]: 35%
- Population Hoechst High Intensity Objects (%) [8]: 9%
- Population Membrane Permeable-Phenotype (%) [8]: 93%
- Population Mitochondria Different-Phenotype (%) [8]: 96%
- Population Mitotic Cells (%) [8]: 7%
- Population Normal (%) [8]: 90%
- Population Pyknosed Nuclei (%) [8]: 42%
- Population Tubulin-Different-Phenotype (%) [8]: 96%
- Total Cell Count [8]: 104
- Population Apoptotic (%) [9]: 83%
- Population Fragmented Nuclei (%) [9]: 36%
- Population Healthy Nuclei (%) [9]: 56%
- Population Hoechst High Intensity Objects (%) [9]: 28%
- Population Membrane Permeable-Phenotype (%) [9]: 12%
- Population Mitotic Cells (%) [9]: 16%
- Population Normal (%) [9]: 71%
- Population Pyknosed Nuclei (%) [9]: 6%
- Population Tubulin-Different-Phenotype (%) [9]: 33%
- Total Cell Count [9]: 132
- Population Apoptotic (%) [10]: 50%
- Population Fragmented Nuclei (%) [10]: 32%
- Population Healthy Nuclei (%) [10]: 65%
- Population Hoechst High Intensity Objects (%) [10]: 22%
- Population Membrane Permeable-Phenotype (%) [10]: 9%
- Population Mitochondria Different-Phenotype (%) [10]: 5%
- Population Mitotic Cells (%) [10]: 50%
- Population Normal (%) [10]: 77%
- Population Pyknosed Nuclei (%) [10]: 1%
- Population Tubulin-Different-Phenotype (%) [10]: 54%
- Total Cell Count [10]: 145
- Population Apoptotic (%) [11]: 94%
- Population Fragmented Nuclei (%) [11]: 34%
- Population Healthy Nuclei (%) [11]: 25%
- Population Hoechst High Intensity Objects (%) [11]: 32%
- Population Membrane Permeable-Phenotype (%) [11]: 0%
- Population Mitochondria Different-Phenotype (%) [11]: 79%
- Population Mitotic Cells (%) [11]: 5%
- Population Normal (%) [11]: 67%
- Population Pyknosed Nuclei (%) [11]: 40%
- Population Tubulin-Different-Phenotype (%) [11]: 79%
- Total Cell Count [11]: 139
- Population Apoptotic (%) [12]: 81%
- Population Fragmented Nuclei (%) [12]: 14%
- Population Healthy Nuclei (%) [12]: 34%
- Population Hoechst High Intensity Objects (%) [12]: 47%
- Population Membrane Permeable-Phenotype (%) [12]: 9%
- Population Mitochondria Different-Phenotype (%) [12]: 68%
- Population Mitotic Cells (%) [12]: 18%
- Population Normal (%) [12]: 52%
- Population Pyknosed Nuclei (%) [12]: 51%
- Population Tubulin-Different-Phenotype (%) [12]: 63%
- Total Cell Count [12]: 122

Source: ChEMBL document CHEMBL4689842, “EUbOPEN Chemogenomics Library wave 1” (2021)
